From ChEMBL document CHEMBL4014352, “Paying the Price of Desolvation in Solvent-Exposed Protein Pockets: Impact of Distal Solubilizing Groups on Affinity and Binding Thermodynamics in a Series of Thermolysin Inhibitors” (J Med Chem, 2017)
Activity calls are given as the source filed them.

How the values were obtained:
[1] = target: T1, Thermolysin (Bacillus thermoproteolyticus) (UniProt P00800); test: Binding affinity to Bacillus thermoproteolyticus thermolysin using HEPES buffer by ITC
T1 sequence (whole entry): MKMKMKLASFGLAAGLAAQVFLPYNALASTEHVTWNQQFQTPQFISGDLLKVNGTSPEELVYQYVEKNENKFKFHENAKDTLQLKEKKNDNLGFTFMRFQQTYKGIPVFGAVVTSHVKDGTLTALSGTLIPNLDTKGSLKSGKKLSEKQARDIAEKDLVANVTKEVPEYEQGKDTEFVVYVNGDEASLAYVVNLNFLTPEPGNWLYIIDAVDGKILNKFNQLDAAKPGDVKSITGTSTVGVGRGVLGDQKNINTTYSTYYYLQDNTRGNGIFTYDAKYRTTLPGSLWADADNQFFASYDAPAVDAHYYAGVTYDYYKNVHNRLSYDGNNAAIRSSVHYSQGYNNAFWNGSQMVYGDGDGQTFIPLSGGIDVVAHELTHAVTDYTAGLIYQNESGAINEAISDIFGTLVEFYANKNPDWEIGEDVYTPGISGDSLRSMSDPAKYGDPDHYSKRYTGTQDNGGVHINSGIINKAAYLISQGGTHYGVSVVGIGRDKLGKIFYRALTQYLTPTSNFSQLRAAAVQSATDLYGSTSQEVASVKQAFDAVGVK
How it was run: (§1)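 Freeze-dried thermolysin was dissolved just before each run in 20 mM buffer (HEPES, PIPES or sodium cacodylate, as in the line), 2 mM CaCl2 and 500 mM NaSCN, pH 7.5. ITC ran at 298 K with 10–15 injections, using either 250 μM protein with 3–3.5 mM ligand or 48 μM protein with 1 mM ligand. Ligand concentrations were corrected for qNMR purity. Each titration was run at least in duplicate.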

[2] = target: T1, Thermolysin (Bacillus thermoproteolyticus); test: Binding affinity to Bacillus thermoproteolyticus thermolysin using PIPES buffer by ITC; how it was run: as §1
[3] = target: T1, Thermolysin (Bacillus thermoproteolyticus); test: Binding affinity to Bacillus thermoproteolyticus thermolysin using cacodylate buffer by ITC; how it was run: as §1

Measured: Activity

CCNC(=O)[C@H](CC(C)C)NP(=O)(O)CNC(=O)OCc1ccccc1
active: [1] | [2] | [3]

CCCNC(=O)[C@H](CC(C)C)NP(=O)(O)CNC(=O)OCc1ccccc1
active: [1] | [2] | [3]

CCC[C@H](NC(=O)[C@H](CC(C)C)NP(=O)(O)CNC(=O)OCc1ccccc1)C(=O)O
active: [1] | [2] | [3]

CC(C)C[C@H](NP(=O)(O)CNC(=O)OCc1ccccc1)C(=O)N[C@@H](CCN)C(=O)O
active: [1] | [2] | [3]

CC(C)C[C@H](NP(=O)(O)CNC(=O)OCc1ccccc1)C(=O)N[C@@H](CCCN)C(=O)O
active: [1] | [2] | [3]

CC(C)C[C@H](NP(=O)(O)CNC(=O)OCc1ccccc1)C(=O)NCCCCN
active: [1] | [2] | [3]

CC[C@H](NC(=O)[C@H](CC(C)C)NP(=O)(O)CNC(=O)OCc1ccccc1)C(=O)O
active: [1] | [2] | [3]

CC(C)C[C@H](NP(=O)(O)CNC(=O)OCc1ccccc1)C(=O)NCCCN
active: [1] | [2] | [3]

CC(C)C[C@H](NP(=O)(O)CNC(=O)OCc1ccccc1)C(=O)NCN
active: [1] | [2] | [3]

CC(C)C[C@H](NP(=O)(O)CNC(=O)OCc1ccccc1)C(=O)NCCN
active: [1] | [2] | [3]

CC(C)C[C@H](NP(=O)(O)CNC(=O)OCc1ccccc1)C(=O)N[C@@H](CN)C(=O)O
active: [1] | [2] | [3]

CC(C)C[C@H](NP(=O)(O)CNC(=O)OCc1ccccc1)C(=O)N[C@@H](CCCCN)C(=O)O
active: [1] | [2] | [3]
